Reference: ChEMBL document CHEMBL1123541, “Preparation and antitumor activity of 7-substituted 1,2-aziridinomitosenes” (J Med Chem, 1986)

Tests used:
Mus musculus [1] = experiment: Average weight change of BDF1 female mice at a dose of 4 mg/kg per injection; format: functional
Method in brief: (§1)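 BDF1 female mice implanted ip with 10^6 ascites leukemia cells, then given the aziridinomitosene on day 1 only, six mice per dose. Average weight change is the weight difference between the treated and control groups.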

Mus musculus [2] = experiment: Average weight change of BDF1 female mice at a dose of 32 mg/kg per injection; format: functional; method in brief: as §1
Mus musculus [3] = experiment: Average weight change of BDF1 female mice at a dose of 64 mg/kg per injection; format: functional; method in brief: as §1
P388 [4] = experiment: Compound was tested for antitumor activity against P388 Murine leukemia in BDF1 female mice at a dose of 3.2 mg/kg per injection given as MST treated / MST control x 100; format: functional, Mus musculus
Method in brief: (§2)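 P388 ascites cells (10^6) implanted ip into BDF1 female mice. Aziridinomitosene given on day 1 only, six mice per dose; ten saline-treated mice on day 1 only as controls. Read-out is median survival time in days, %T/C = MST treated/MST control × 100, with 125 taken as significant. Mitomycin C run as a positive control at its optimal dose.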

P388 [5] = experiment: Minimum effective dose determined against P-388 Murine leukemia in BDF1 female mice.; format: functional; settings: Mus musculus, read-out: MED
P388 [6] = experiment: Compound was tested for antitumor activity against P388 Murine leukemia in BDF1 female mice at a dose of 32 mg/kg per injection; format: functional, Mus musculus; method in brief: as §2
P388 [7] = experiment: Compound was tested for antitumor activity against P388 Murine leukemia in BDF1 female mice at a dose of 64 mg/kg per injection; format: functional, Mus musculus; method in brief: as §2
P388 [8] = experiment: Compound was tested for antitumor activity against P388 Murine leukemia in BDF1 female mice at a dose of 8 mg/kg per injection; format: functional, Mus musculus; method in brief: as §2
Mus musculus [9] = experiment: Average weight change of BDF1 female mice at a dose of 8 mg/kg per injection; format: functional; method in brief: as §1
P388 [10] = experiment: Compound was tested for antitumor activity against P388 Murine leukemia in BDF1 female mice at a dose of 16 mg/kg per injection; format: functional, Mus musculus; method in brief: as §2
P388 [11] = experiment: Compound was tested for antitumor activity against P388 Murine leukemia in BDF1 female mice at a dose of 4 mg/kg per injection; format: functional, Mus musculus; method in brief: as §2
[12] = Partition coefficient (logP); format: physicochemical; settings: octanol/water
Mus musculus [13] = experiment: Average weight change of BDF1 female mice at a dose of 16 mg/kg per injection; format: functional; method in brief: as §1
P388 [14] = experiment: Compound was tested for antitumor activity against P388 Murine leukemia in BDF1 female mice at a dose of 12.8 mg/kg per injection; format: functional, Mus musculus; set-up: unit not given here; method in brief: as §2
Mus musculus [15] = experiment: Average weight change of BDF1 female mice at a dose of 6.4 mg/kg per injection; format: functional; method in brief: as §1
P388 [16] = experiment: Compound was tested for antitumor activity against P388 Murine leukemia in BDF1 female mice at a dose of 0.8 mg/kg per injection; format: functional, Mus musculus; method in brief: as §2
P388 [17] = experiment: Compound was tested for antitumor activity against P388 Murine leukemia in BDF1 female mice at a dose of 6.4 mg/kg per injection; format: functional, Mus musculus; method in brief: as §2
Mus musculus [18] = experiment: Average weight change of BDF1 female mice at a dose of 1.6 mg/kg per injection; format: functional; method in brief: as §1
P388 [19] = experiment: Compound was tested for antitumor activity against P388 Murine leukemia in BDF1 female mice at a dose of 1.6 mg/kg per injection (MST treated / MST control x 100); format: functional, Mus musculus; method in brief: as §2
Mus musculus [20] = experiment: Average weight change of BDF1 female mice at a dose of 3.2 mg/kg per injection; format: functional; method in brief: as §1
Mus musculus [21] = experiment: Average weight change of BDF1 female mice at a dose of 0.8 mg/kg per injection; format: functional; method in brief: as §1
Mus musculus [22] = experiment: Average weight change of BDF1 female mice at a dose of 12.8 mg/kg per injection; format: functional; method in brief: as §1
P388 [23] = experiment: Compound was tested for antitumor activity against P388 Murine leukemia in BDF1 female mice at a dose of 3.2 mg/kg per injection; format: functional, Mus musculus; method in brief: as §2
P388 [24] = experiment: Compound was tested for antitumor activity against P388 Murine leukemia in BDF1 female mice at a dose of 0.4 mg/kg per injection; format: functional, Mus musculus; method in brief: as §2
Mus musculus [25] = experiment: Average weight change of BDF1 female mice at a dose of 25.6 mg/kg per injection; format: functional; method in brief: as §1
P388 [26] = experiment: Compound was tested for antitumor activity against P388 Murine leukemia in BDF1 female mice at a dose of 1.6 mg/kg per injection; format: functional, Mus musculus; method in brief: as §2
P388 [27] = experiment: Compound was tested for antitumor activity against P388 Murine leukemia in BDF1 female mice at a dose of 0.2 mg/kg per injection; format: functional, Mus musculus; method in brief: as §2
Mus musculus [28] = experiment: Average weight change of BDF1 female mice at a dose of 51.2 mg/kg per injection; format: functional; method in brief: as §1
P388 [29] = experiment: Compound was tested for antitumor activity against P388 Murine leukemia in BDF1 female mice at a dose of 3.2 mg/kg per injection (MST treated / MST control x 100); format: functional, Mus musculus; method in brief: as §2
P388 [30] = experiment: Compound was tested for antitumor activity against P388 Murine leukemia in BDF1 female mice at a dose of 25.6 mg/kg per injection; format: functional, Mus musculus; method in brief: as §2
P388 [31] = experiment: Compound was tested for antitumor activity against P388 Murine leukemia in BDF1 female mice at a dose of 51.2 mg/kg per injection (MST treated / MST control x 100); format: functional, Mus musculus; method in brief: as §2
Mus musculus [32] = experiment: Average weight change of BDF1 female mice at a dose of 6 mg/kg per injection; format: functional; method in brief: as §1
P388 [33] = experiment: Compound was tested for antitumor activity against P388 Murine leukemia in BDF1 female mice at a dose of 25.6 mg/kg per injection (MST treated / MST control x 100); format: functional, Mus musculus; method in brief: as §2
L1210 [34] = experiment: Compound was tested for antitumor activity against L-1210 Murine leukemia in BDF1 female mice at a dose of 24 mg/kg per injection; format: functional, Mus musculus
Method in brief: (§3)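 L-1210 run per NCI protocol. 10^6 ascites cells implanted ip into BDF1 female mice. Aziridinomitosene given on day 1 only, six mice per dose, with a control group of 36 mice. Median survival time in days is recorded, and %T/C = MST treated/MST control × 100, with 125 taken as significant.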

Mus musculus [35] = experiment: Average weight change of BDF1 female mice at a dose of 24 mg/kg per injection; format: functional; method in brief: as §1
Mus musculus [36] = experiment: Average weight change of BDF1 female mice at a dose of 48 mg/kg per injection; format: functional; method in brief: as §1
L1210 [37] = experiment: Compound was tested for antitumor activity against L-1210 Murine leukemia in BDF1 female mice at a dose of 48 mg/kg per injection; format: functional, Mus musculus; method in brief: as §3
L1210 [38] = experiment: Compound was tested for antitumor activity against L-1210 Murine leukemia in BDF1 female mice at a dose of 6 mg/kg per injection; format: functional, Mus musculus; method in brief: as §3
Mus musculus [39] = experiment: Average weight change of BDF1 female mice at a dose of 12 mg/kg per injection; format: functional; method in brief: as §1
L1210 [40] = experiment: Compound was tested for antitumor activity against L-1210 Murine leukemia in BDF1 female mice at a dose of 12 mg/kg per injection; format: functional, Mus musculus; method in brief: as §3

Row | Compound | minimal effective dose (P388 [5]) [mg/kg] | logP [12] | MST (P388 [14]) | Weight change (Mus musculus [15]) [g] | MST (P388 [16]) [days] | MST (P388 [17]) | Weight change (Mus musculus [18]) [g] | Weight change (Mus musculus [20]) [g] | Weight change (Mus musculus [21]) [g] | Weight change (Mus musculus [22]) [g] | Weight change (Mus musculus [25]) [g] | T/C (P388 [29]) [%] | further results
1 | CC1=C(NCc2ccco2)C(=O)c2c(COC(N)=O)c3n(c2C1=O)CC1NC31 (stereo not given) | 8 | 1.33 | – | – | – | – | – | – | – | – | – | – | Weight change (Mus musculus [1]): -0.7 g; Weight change (Mus musculus [2]): -1.2 g; Weight change (Mus musculus [3]): -1.8 g; T/C (P388 [4]): 228%; MST (P388 [6]): 189 days; MST (P388 [7]): 183 days; MST (P388 [8]): 144 days; Weight change (Mus musculus [9]): 0.1 g; MST (P388 [10]): 156 days; MST (P388 [11]): 122 days; Weight change (Mus musculus [13]): -1.7 g
2 | COC1=C(C)C(=O)c2c(c(COC(N)=O)c3n2CC2C3N2C)C1=O (stereo not given) | 0.8 | 1.28 | 213 | -0.3 | 150 | 213 days | -0.2 | 0.5 | 0.8 | -1.7 | – | – | T/C (P388 [19]): 156%; MST (P388 [23]): 188 days
3 | CC1=C(N2CC2C)C(=O)c2c(COC(N)=O)c3n(c2C1=O)CC1C3N1C (stereo not given) | 0.2 | 1.23 | 238 | -0.4 | 125 | 194 %T/C | 0 | 0 | – | -0.5 | -1 | 163 | MST (P388 [24]): 138 days; MST (P388 [26]): 156 days; T/C (P388 [27]): 125%; Weight change (Mus musculus [28]): -1.3 g
4 | COC1=C(C)C(=O)c2c(c(COC(N)=O)c3n2CC2NC32)C1=O (stereo not given) | 12.8 | 0.87 | 139 | 0 | – | 122 %T/C | – | -0.4 | – | -0.8 | -0.4 | 122 | MST (P388 [30]): 167 % T/C
5 | CC1=C(N2CC2)C(=O)c2c(COC(N)=O)c3n(c2C1=O)CC1NC31 (stereo not given) | 1.6 | 0.3 | 172 | – | 111 | – | 1 | 1 | 0.9 | 0.9 | -0.4 | 144 | T/C (P388 [31]): 206%; Weight change (Mus musculus [32]): -0.4 g; T/C (P388 [33]): 189%; MST (L1210 [34]): 120 days; Weight change (Mus musculus [35]): -2.6 g; Weight change (Mus musculus [36]): -4.2 g; MST (L1210 [37]): 131 days; % T/C (L1210 [38]): 118%; Weight change (Mus musculus [39]): -1.3 g; % T/C (L1210 [40]): 122%
